Results as given in ChEMBL document CHEMBL2412970, “Synthesis and anticancer activity of 2,4-disubstituted furo[3,2-b]indole derivatives” (Eur J Med Chem, 2013).
pIC50: −log10 of the molar value. Activity calls are given as the source filed them. No cut-off for these calls is given here.

Legend:
A498 [1] = test: Cell cycle arrest in human A498 cells assessed as accumulation at G0/G1 phase at 0.5 uM after 48 hrs by propidium iodide staining-based flow cytometry (reference value: 78.70 +/- 0.02%); type: functional
A498 [2] = test: Induction of cell cycle arrest at G2/M phase in human A498 cells assessed as increase in CDK1 expression at 0.5 uM after 6 hrs by Western blotting analysis; type: functional, cell-based
Summary of the method: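 A498 cells exposed to 0.5 µM for 6, 12, 24, 36 or 48 h, then lysed on ice 30 min and spun 12 000g 20 min. Protein measured by Bradford; 20 µg per lane run on 10% SDS-PAGE, transferred to nitrocellulose, probed for cyclin B1 and CDK1, β-actin as loading control; n = 3 independent experiments.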

A498 [3] = test: Cytotoxicity against human A498 cells assessed as reduction in cell viability at 0.5 uM after 48 hrs by MTT assay relative to control; type: functional
A498 [4] = test: Induction of apoptosis in human A498 cells assessed as caspase-9 activation at 0.5 uM after 24 hrs by Western blotting analysis; type: functional, cell-based
Summary of the method: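 A498 cells exposed for 6, 12, 24, 36 or 48 h, then washed in PBS and lysed. Lysates were held on ice for 30 min and spun at 12 000g for 20 min. Supernatant protein was measured by Bradford assay, run on 10% SDS-PAGE and transferred to nitrocellulose. Blots were probed for AIF, Endo G, Apaf-1, cytochrome c, caspase 9 and caspase 3, with β-actin as loading control; n = 3 independent experiments.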

A498 [5] = test: Ratio of YC-1 IC50 to compound IC50 for human A498 cells after 48 hrs by MTT assay; type: functional
IGROV-1 = test: Cytotoxicity against human IGROV1 cells after 48 hrs by sulforhodamine B assay; type: functional; conditions: IGROV-1, 48 h
M14 = test: Cytotoxicity against human M14 cells after 48 hrs by sulforhodamine B assay; type: functional; conditions: M14, 48 h
SNB-19 = test: Cytotoxicity against human SNB19 cells after 48 hrs by sulforhodamine B assay; type: functional; conditions: SNB-19, 48 h
Detroit 551 = test: Cytotoxicity against human Detroit 551 cells after 48 hrs by MTT assay; type: cell-based; conditions: Detroit 551, 48 h
A498 [6] = test: Cytotoxicity against human A498 cells after 48 hrs by MTT assay; type: functional, cell-based
786-0 = test: Cytotoxicity against human 786-0 cells after 48 hrs by sulforhodamine B assay; type: functional; conditions: 786-0, 48 h
HT-29 = test: Cytotoxicity against human HT-29 cells after 48 hrs by sulforhodamine B assay; type: functional; conditions: HT-29, 48 h
A498 [7] = test: Cytotoxicity against human A498 cells after 48 hrs by sulforhodamine B assay; type: functional; conditions: A498, 48 h
HL-60 = test: Cytotoxicity against human HL60 cells after 48 hrs by MTT assay; type: functional, cell-based; conditions: HL-60, 48 h
Summary of the method: (§1)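 Cells were treated with a range of concentrations for 48 h. Viability was read by MTT: formazan was dissolved in DMSO and absorbance read at 570 nm. Untreated or 0.1% DMSO cells served as control. Data are mean from three independent experiments. HL-60, H460 and COLO 205 were kept in RPMI-1640 with 10% FBS and penicillin/streptomycin.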

SR = test: Cytotoxicity against human SR cells after 48 hrs by sulforhodamine B assay; type: functional
[8] = Cytotoxicity against human EKVX cells after 48 hrs by sulforhodamine B assay; type: functional
MDA-MB-468 = test: Cytotoxicity against human MDA-MB-468 cells after 48 hrs by sulforhodamine B assay; type: functional; conditions: MDA-MB-468, 48 h
OVCAR-5 = test: Cytotoxicity against human OVCAR5 cells after 48 hrs by sulforhodamine B assay; type: functional; conditions: OVCAR-5, 48 h
A498 [9] = test: Cytotoxicity against human A498 cells assessed as reduction in cell viability at 0.1 uM after 48 hrs by MTT assay relative to control; type: functional
Mus musculus = test: Toxicity in BALB/cAnN.Cg-Foxn1nu/CrlNarl nude mouse assessed as change in body weight at 30 to 60 mg/kg/day, ip qd administered 5 times a week for 28 days measured every 7 days; type: organism-based; set-up: route intraperitoneal; conditions: in vivo
Summary of the method: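 Male nude mice, 18–20 g, 4–6 weeks old, carried subcutaneous A498 xenografts (2 × 10⁶ cells in 0.1 mL PBS). Once nodules reached 100 mm³, mice were randomized, eight per group. They received ip 30 or 60 mg/kg 5 times weekly for 4 weeks, with body weight and tumor size recorded every 7 days over 28 days.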

ACHN = test: Cytotoxicity against human ACHN cells after 48 hrs by sulforhodamine B assay; type: functional
NCI-H522 = test: Cytotoxicity against human NCI-H522 cells after 48 hrs by sulforhodamine B assay; type: functional; conditions: NCI-H522, 48 h
Hs-578T = test: Cytotoxicity against human Hs578T cells after 48 hrs by sulforhodamine B assay; type: functional
A498 [10] = test: Induction of apoptosis in human A498 cells assessed as late apoptotic cells at 0.5 uM after 12 hrs by AnnexinV/FITC-propidium iodide staining-based flow cytometry (reference value: 9.6%); type: functional
Summary of the method: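 Flow cytometry with annexin V-FITC/PI double labeling of A498 cells treated for 12, 24, 36 or 48 h; untreated cells served as the 0 h control. Stained in binding buffer for 15 min at room temperature in the dark, with more binding buffer added just before analysis. Annexin V+/PI− (Q4) counted as early apoptotic and annexin V+/PI+ (Q2) as late apoptotic.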

HL-60(TB) = test: Cytotoxicity against human HL-60(TB) cells after 48 hrs by sulforhodamine B assay; type: functional; conditions: HL-60, 48 h
T47D = test: Cytotoxicity against human T47D cells after 48 hrs by sulforhodamine B assay; type: functional
[11] = Cytotoxicity against human H460 cells after 48 hrs by MTT assay; type: functional, cell-based; conditions: NCI-H460, 48 h; summary of the method: as §1
A498 [12] = test: Induction of apoptosis in human A498 cells assessed as reduction in mitochondrial membrane potential at 0.5 uM after 12 to 48 hrs by JC-1 staining-based flow cytometry; type: functional, cell-based
Summary of the method: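 A498 cells at 1 × 10⁶ cells/mL, untreated or treated for 12–48 h, were stained with JC-1 working solution for 10–15 min and analysed by flow cytometry. High-potential cells show intense red JC-1 aggregate fluorescence; loss of potential is scored as the population with reduced red fluorescence.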

[13] = read-out: pLC50 (the source's name) (converted)

In the case of `OCc1ccc(Cn2c3ccccc3c3oc(CO)cc32)o1`, the Activity (A498 [1]) was 71.26%, the Activity (A498 [2]) was “Active” and the Activity (A498 [3]) was 37.5%. For the same compound, the Activity (A498 [4]) was “Active”, the “Ratio IC50” value (A498 [5]) was 1.5 and the GI50 (IGROV-1) was 4.68 µM. For the same compound, the CC50 (IGROV-1; [13]) was > 100 µM, the TGI (IGROV-1; read-out: pTGI) was > 100 µM and the GI50 (M14) was 13.2 µM. The CC50 (M14; [13]) was > 100 µM, the TGI (M14; read-out: pTGI) was > 100 µM and the GI50 (SNB-19) was > 100 µM. For the same compound, the CC50 (SNB-19; [13]) was > 100 µM, the TGI (SNB-19; read-out: pTGI) was > 100 µM and the pIC50 (Detroit 551) was < 4.30. For the same compound, the Activity (A498 [6]) was “Dose-dependent effect”, the pIC50 (A498 [6]; A498, 48 h) was 6.68 and the GI50 (786-0) was 50.1 µM. The CC50 (786-0; [13]) was > 100 µM, the TGI (786-0; read-out: pTGI) was > 100 µM and the GI50 (HT-29) was 41.7 µM. For the same compound, the CC50 (HT-29; [13]) was > 100 µM, the TGI (HT-29; read-out: pTGI) was > 100 µM and the GI50 (A498 [7]) was 0.141 µM. The CC50 (A498 [7]; read-out: pLC50 (converted)) was 0.661 µM, the TGI (A498 [7]; read-out: pTGI (converted)) was 0.302 µM and the pIC50 (HL-60) was < 4.30. The GI50 (SR) was 89.1 µM, the CC50 (SR; [13]) was > 100 µM and the TGI (SR; read-out: pTGI) was > 100 µM. The GI50 [8] was 24 µM, the CC50 [8, 13] was > 100 µM and the TGI ([8]; read-out: pTGI) was > 100 µM. For the same compound, the GI50 (MDA-MB-468) was 0.17 µM, the TGI (MDA-MB-468; read-out: pTGI (converted)) was 0.562 µM and the GI50 (OVCAR-5) was 0.331 µM. For the same compound, the TGI (OVCAR-5; read-out: pTGI (converted)) was 1.2 µM, the Activity (A498 [9]) was 82.8% and the Activity (Mus musculus) was “Non-toxic”. The GI50 (ACHN) was 79.4 µM, the CC50 (ACHN; [13]) was > 100 µM and the TGI (ACHN; read-out: pTGI) was > 100 µM. For the same compound, the GI50 (NCI-H522) was 39.8 µM, the CC50 (NCI-H522; [13]) was > 100 µM and the TGI (NCI-H522; read-out: pTGI) was > 100 µM. For the same compound, the GI50 (Hs-578T) was > 100 µM, the CC50 (Hs-578T; [13]) was > 100 µM and the TGI (Hs-578T; read-out: pTGI) was > 100 µM. The Activity (A498 [10]) was 10%, the GI50 (HL-60(TB)) was > 100 µM and the CC50 (HL-60(TB); [13]) was > 100 µM. For the same compound, the TGI (HL-60(TB); read-out: pTGI) was > 100 µM, the GI50 (T47D) was 1.62 µM and the CC50 (T47D; [13]) was > 100 µM. For the same compound, the TGI (T47D; read-out: pTGI) was > 100 µM, the pIC50 [11] was 4.13 and the Activity (A498 [12]) was “Active”.
